Source: PubChem BioAssay (several laboratories)
Sampled rows, rich in hits. Any-hit rate of the full collection: about 4.9%.
STAT3 blocker – IL-6 driven STAT3 reporter inhibitors, primary screen, U3A cells, luciferase, luminescence, MLSCN library; IL-6 STAT3-luciferase reporter; host cell line lacks STAT1; inhibition, % at 5.5 µM; 190,000 compounds, 0.89% hits;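 active means inhibition above the mean inhibition across all screened compounds plus 3 SD, cut at about 44% in these data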;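 further: 0% = DMSO only wells and 100% = 100 µM nifuroxazide control wells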
STAT1 blocker – STAT1 signaling inhibitors, primary screen, cell-based, HTS, luciferase reporter | NIH 3T3 STAT1-luciferase reporter, IFN-gamma, luminescence | inhibition, % at 5.5 µM | 200,000 compounds, 0.35% hits | AID 920, 2007;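 active means inhibition above a set limit, the mean inhibition across all tested compounds plus 3 SD, cut at about 34% in these data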;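 further: 0% = IFN-gamma with DMSO and 100% = IFN-gamma with 300 µM nifuroxazide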
NF-kB neuron act – activators of NF-kB expression in neurons, primary screen, cell-based, HTS. human neuronal cells, NF-kB reporter expression; hits give high values. fold change at 12.5 µM. 190,000 compounds, 1.6% hits; in the data active means fold change above about 3.3
STAT3 activator – IL-6 driven STAT3 reporter potentiators, primary screen, U3A cells, luciferase, luminescence, MLSCN library | AID 871, 2007 | 190,000 compounds, 0.91% hits | IL-6 STAT3-luciferase reporter; 100% = signal with IL-6 EC80 alone | activation (% of control), % at 5.6 µM;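 active means activation above the screen-wide mean of compound activation plus 3 SD, cut at about 130% in these data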;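 further: 0% = background luminescence of wells with medium and substrate only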
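Assay system – human STAT1-deficient U3A cells with stable STAT3-luciferase reporter · Also added – IL-6 (33 ng/mL) · Schedule – compound 1 h, then IL-6 6 h at 37 °C · Technique – reporter luminescence signal · Evaluation – % activation versus median of IL-6-stimulated wells · Benchmarks – IL-6-only wells as 100% reference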
APP 5'UTR act – activators of APP 5'UTR luciferase reporter, primary screen, SH-SY5Y cells; SH-SY5Y APP 5'UTR luciferase reporter, luminescence; zero percent = DMSO vehicle wells; activation, % at 2 µM; 190,000 compounds, 1% hits;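 active means activation above a set limit, based on mean plus 3 SD of controls, cut at about 140% in these data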
STAT1 activator – STAT1 signaling activators, primary screen, cell-based, HTS, luciferase reporter. NIH 3T3 STAT1-luciferase reporter, IFN-gamma, luminescence; 100% = IFN-gamma alone, no compound. AID 932, 2007. activation (% of control), % at 5.5 µM. 200,000 compounds, 2.6% hits;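 active means activation above the screen-wide mean activation plus 3 SD, cut at about 130% in these data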;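 further: raw ratio to IFN-gamma control signal so 100% means no change and 0% no light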
An asterisk follows results filed as active; x = no result shown.

SMILES | STAT3 blocker | STAT1 blocker | NF-kB neuron act | STAT3 activator | APP 5'UTR act | STAT1 activator
Cc1cc(C)c(S(=O)(=O)N2CCC(C(=O)NCc3ccc(Cl)cc3Cl)CC2)c(C)c1 | 13.4 | 7.0 | 0.63 | 93.1 | 5.6 | 93.7
CC(C)CCOC(=O)C1C(c2ccccc2)C(C(=O)O)C1c1ccccc1 (stereo not given) | 2.1 | -8.2 | 1.2 | 104.3 | 8.2 | 107.6
CC(C)c1ccc(NC(=O)C(c2ccccc2)N2CC(=O)Nc3ccccc32)cc1 (stereo not given) | -4.2 | -9.5 | 0.64 | 103.5 | 38.3 | 108.6
Cc1cccc(C(=O)N[C@H](C(=O)OCC(=O)NC(=O)c2cccn2C)C(C)C)c1 | -8.2 | -3.2 | 1.46 | 105.3 | -4.5 | 103.1
CC(=O)Nc1sc2c(c1C#N)CCCCC2 | 3.5 | -5.3 | 1.35 | 98.7 | 9.3 | 105.0
O=C(c1nc2ccccn2c1CN1CCCC(OCc2ccccc2)C1)N1CCCC1 (stereo not given) | 3.7 | 17.8 | 1.37 | 99.8 | 7.2 | 81.7
CCOc1nc(C)ccc1-c1noc(-c2ccncc2)n1 | 1.5 | -8.3 | 1.28 | 102.4 | 23.7 | 107.6
COC(=O)c1sccc1NC(=S)Nc1ccc(F)cc1 | 12.4 | 11.3 | 1.16 | 91.7 | -2.9 | 89.9
O=C(NCCOc1ccccc1F)c1cc(F)c(F)cc1Cl | 18.3 | -33.1 | 3.21 | 83.7 | 123.8 | 133.9*
Oc1ccccc1NCC(O)Cn1ccc2ccccc21 (stereo not given) | -35.4 | -1.8 | 0.91 | 134.5* | 12.4 | 101.6
O=C(Nc1cc(C(F)(F)F)ccc1N1CCCCC1)c1ccco1 | 0.0 | -5.4 | 1.34 | 103.2 | -11.3 | 102.8
CCOc1ccc(OCCSc2nc3ccccc3[nH]2)cc1 | 17.4 | 9.7 | 1.1 | 88.4 | 3.2 | 89.7
COc1cc(/C=N/Nc2ccccc2)ccc1OC(=O)c1cccs1 | -18.2 | 0.7 | 1.59 | 111.0 | 5.2 | 99.4
CCCNC(=O)C1CNc2ccccc2O1 (stereo not given) | -34.4 | -6.5 | 1.06 | 134.0* | -8.0 | 106.0
Cc1cc(NC(=O)c2noc3c2CCc2ccccc2-3)n(-c2ccccc2)n1 | -3.4 | -0.2 | 0.98 | 102.9 | -13.7 | 101.1
O=C(Nc1ccc2c(c1)nc1n2CCOC1)c1ccco1 | 4.9 | -23.2 | 1.72 | 98.8 | 47.0 | 121.3
O=C(NNS(=O)(=O)c1ccc(Cl)cc1)c1cc(-c2ccccc2)nc2ccccc12 | 0.7 | -0.6 | 1.09 | 100.5 | 1.8 | 100.0
Cc1ccc(OCCn2cnc3c(N)ncnc32)cc1 | 25.8 | -32.0 | 2.11 | 80.6 | -4.3 | 129.2*
COc1ccc(C(=O)NC(=O)Nc2ncccc2C)cc1 | 13.5 | -30.5 | 1.76 | 88.8 | 16.2 | 124.2
O=C(c1ccc(Br)o1)N1CCc2ccccc21 | 7.7 | -53.4 | 4.32* | 97.1 | 119.4 | 147.5*
Nc1[nH]c(N=NC(=O)c2ccccc2)c2ccccc12 | -0.8 | -47.4 | 3.37* | 98.8 | 131.9 | 142.2*
Cc1ccc(NC(=O)N2C(=O)C3(OCCO3)c3ccccc32)cc1 | -2.0 | -42.0 | 2.22 | 103.9 | 90.7 | 138.1*
CSc1ccccc1NC(=O)c1cc(CC(C)C)on1 | -7.1 | -10.9 | 2.3 | 105.9 | 35.9 | 111.1
O=C(O)c1cc(N/N=C/c2ccc3c(c2)OCCO3)ccc1Cl | -27.6 | 47.7* | 5.52* | 120.1 | 81.9 | 57.5
O=[N+]([O-])c1cc(/C=N/N2CCN(c3ccccc3)CC2)ccc1Cl | 14.2 | -8.4 | 1.12 | 89.7 | -7.5 | 107.5
O=c1/c(=C/c2ccc(O)cc2)sc2n1CCCN=2 | -14.7 | -44.0 | 2.01 | 112.7 | 82.5 | 139.3*
O=C(Nc1cnc2ccccn2c1=O)c1ccc(Cl)cc1Cl | 70.4* | 40.8* | 1.73 | 42.8 | 152.8* | 62.7
CN(C)c1ccc(N/C=C/C(=O)c2ccccc2)cc1 | 84.1* | 44.8* | 2.01 | 33.1 | 125.0 | 58.6
O=C(N/C=N/OCc1ccc(Cl)cc1Cl)NOCc1ncc(C(F)(F)F)cc1Cl | 5.4 | 5.3 | 0.82 | 100.5 | -2.7 | 95.1
